Target: MLL PHD3 finger (Homo sapiens, UniProt Q03164)
Assay: NMR titration of histone peptides
Type: binding
Details: 0.2 mM 15N-labeled PHD3, 12-mer histone tail peptide, 298K
Procedure, shortened: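 PHD3 finger (residues 1565-1627, wild type or mutant) was expressed as a GST fusion in E. coli BL21(DE3) pLysS grown in 15NH4Cl minimal medium. It was affinity-purified, GST-cleaved, size-exclusion purified and held in 25 mM d11-Tris pH 6.8, 150 mM KCl, 10 mM deuterated DTT and 7% 2H2O. 12-mer histone tail peptides were added stepwise to 0.2 mM protein, and normalized chemical shift changes were tracked in 1H,15N HSQC spectra.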

Sequence of MLL PHD3 finger (Q03164 1565-1627): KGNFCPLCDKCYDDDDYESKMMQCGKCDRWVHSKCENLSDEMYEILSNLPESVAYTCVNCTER

H3K4me3: histone H3 tail peptide trimethylated at lysine 4 (biotinylated residues 1-21; 12-mer for NMR)
exchange regime on NMR time scale: intermediate-to-fast exchange regime

Reference: paper PMC2886590 (Journal of molecular biology, 2010)
